Hit rate of the full screen: of about 300,000 compounds, about 4,400 (1.5%) were called active.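 Rule for the calls: active = mean inhibition across valid replicates above about 55% (limit read from the data); inconclusive = mean below that limit but half or more replicates reach it; inactive = mean below it, under half of replicates reach it.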 Only a selection was taken, and actives are over-represented in it overall.
Experiment: Trypanosoma cruzi replication blockers in host cells – luminescence, NIH3T3 host cells, primary screen (AID 1885);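 note: signal also drops with host cell toxicity which is not excluded here; 0% = plate median of DMSO wells and 100% = zero luminescence signal; higher percent means less beta-gal luminescence so fewer parasites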
Settings: T. cruzi beta-gal in NIH3T3, luminescence, 90 h; stronger effect = higher value; concentration not given here
How it was run: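 Test system: β-gal T. cruzi (Tulahuen C4) inside NIH/3T3 cells / Quantity: 5,000 cells/well / Measured by: luminescence from GalScreen with 0.05% NP40, read after 60 min / Medium: DMEM plus 2% FBS / Measure: parasite load inhibition, % / Reagent: Tulahuen C4 trypomastigotes, 5000/well / Schedule: co-culture of at least 90 h after 3 h attachment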

SMILES	inhibition
COc1ccc(S(=O)(=O)N(CC(=O)N/N=C/c2ccccc2C(=O)O)c2ccccc2OC)cc1	20.6% (inactive)
COc1ccc(CNC(=O)CNC(=O)c2sc3ccccc3c2Cl)cc1OC	13.1% (inactive)
C=CCNC(=S)N/N=C/c1ccc(C)s1	50.5% (inactive)
O=C(Cc1nc2ccccc2[nH]c1=O)c1ccc(Cl)cc1	0.565% (inactive)
CC(C)(C)S(=O)(=O)c1ccccc1-c1noc(-c2ccccc2)c1C(N)=O	-8.06% (inactive)
CC(Nc1nc(N2CCCC2)nc2ccccc12)c1ccccc1 (stereo unspecified)	58.1% (active)
CCOc1ccc(C(=O)CCC(=O)NC2=NCCS2)cc1	10.9% (inactive)
CN(C)CCCN(C(=O)c1ccc(S(=O)(=O)N2CCCCCC2)cc1)c1nc2cc3c(cc2s1)OCCO3	65.3% (active)
O=C(COC(=O)c1ccccc1Br)Nc1nnc(-c2ccccc2)o1	1.76% (inactive)
O=C(N/N=C/c1cc(Br)c(O)c([N+](=O)[O-])c1)C(O)(c1ccccc1)c1ccccc1	-7.65% (inactive)
Cc1ccccc1C(=O)NNC(=O)CN1C(=O)c2ccccc2C1=O	-15.4% (inactive)
Cc1ccc2nc(NC(=O)C3CSC4(C)CCC(=O)N34)sc2c1 (stereo unspecified)	-3.69% (inactive)
Nn1c(SCc2ccccc2)nnc1C1CCCCC1	2.33% (inactive)
O=C(CN1CCN(S(=O)(=O)c2ccc(Br)cc2)CC1)Nc1ccccc1C(=O)c1ccccc1	56% (active)
O=C(COC(=O)c1ccc([N+](=O)[O-])cc1Cl)NC(=O)c1ccccc1	-9.49% (inactive)
Cn1c2ccccc2c(=O)c2c(=O)n(Cc3ccco3)c(COc3ccccc3)nc21	62.2% (active)
CCOc1ccc2ccccc2c1/C=N/NC(=O)c1c(C)cc(C)[nH]c1=O	13.7% (inactive)
CCOc1ccc(S(=O)(=O)Nc2ccc(C(=O)NCCCN3CCCC3=O)cc2)cc1	3.32% (inactive)
COc1cc(C(=O)N2CCN(C3CCC(C)CC3)CC2)cc(OC)c1OC (stereo unspecified)	25.8% (inactive)
Cc1ccc(C)c(N2CCN(C(=O)CCCCn3c(=O)[nH]c4ccccc4c3=O)CC2)c1	4.26% (inactive)
O=S(=O)(c1ccccc1)N1CCC(c2ccccc2)CC1	0.981% (inactive)
CCn1c(=O)c([N+](=O)[O-])c(NCc2ccc3c(c2)OCO3)c2ccccc21	24.6% (inactive)
O=C(Nc1ccc(-c2csc(Nc3cccc(C(F)(F)F)c3)n2)cc1)c1cccc(C(F)(F)F)c1	58.5% (active)

SMILES	inhibition
CN1CCN(C(=O)c2ccccc2NC(=O)COc2ccccc2Cl)CC1	-5.23% (inactive)
CN(C(=O)CN1C(=O)NC(C)(CCc2ccccc2)C1=O)c1ccccc1 (stereo unspecified)	-3.39% (inactive)
Clc1ccc(-c2cc(C3CCNCC3)[nH]n2)c(Cl)c1	65.5% (active)
CCOc1ccc(S(=O)(=O)Nc2nc3cc(OC)ccc3s2)cc1	-7.46% (inactive)
Cc1ccc(OCCNC(=O)CNC(=O)c2ccc(C)c(C)c2)cc1	-2.75% (inactive)
Cc1cccc(NC(=O)Nc2cccc(Oc3c(F)c(F)c(F)c(F)c3F)c2)c1	68.5% (active)
COc1ccc(OC)c(C(c2nnnn2C(C)(C)C)N2CCc3ccccc3C2)c1 (stereo unspecified)	63.1% (active)
Cc1cc(C)c2nc(-c3ccco3)cc(C(=O)O)c2c1	-8.53% (inactive)
O=C(COC(=O)c1c2c(nc3ccccc13)/C(=C\c1cccs1)CCC2)Nc1ccccc1Cl	54.9% (active)
COc1ccc(C2=NN(C(C)=O)C(c3ccccc3)C2)cc1 (stereo unspecified)	-1.39% (inactive)
OCCNc1nc(Nc2ccc(Cl)c(Cl)c2)nc2ccccc12	64.3% (active)
O=C(O)C1C2C=CC(C2)C1C(=O)NCc1ccccc1 (stereo unspecified)	-11.6% (inactive)
CC1C(=O)Nc2ccccc2N1C(=O)c1ccc(F)cc1F (stereo unspecified)	0.146% (inactive)
Cc1cc(C)nc(S/C=C/C(=O)c2ccccc2)n1	12% (inactive)
Cc1ccc(OCCC(=O)OCC(=O)N2c3ccccc3NC(=O)C2(C)C)cc1	-1.24% (inactive)
CC1(C)CC(=O)c2c(n(S(=O)(=O)c3ccccc3)c3ccc(NS(=O)(=O)c4ccccc4)cc23)C1	63.5% (active)
O=C(N/N=C/c1ccccn1)c1cccnc1	3.75% (inactive)
O=C(Nc1cc(Cl)ccc1N1CCOCC1)c1ccc(N2CCCC2=O)cc1	-1.5% (inactive)
Cc1c(Cl)cccc1NC(=S)N(Cc1ccccc1)Cc1cccnc1	18.3% (inactive)
CCCNC(=O)CCc1c(C)nc2c(c(C)nn2-c2ccccc2)c1C	28% (inactive)
Brc1ccc(OCCn2ccnc2)cc1	68.5% (active)
Clc1c(OCCCn2ccnc2)ccc2ccccc12	61.3% (active)
Cc1ccc(-n2nc3ccc(NC(=O)/C=C/c4ccco4)cc3n2)cc1C	-97.4% (inactive)

SMILES	inhibition
c1ccc(C2=Nc3cccc4cccc(c34)N2)cc1	7.49% (inactive)
NC(=O)c1c(NC(=O)c2ccccc2)sc2c1CCCC2	12.5% (inactive)
CCn1c2c(c3ccc(OC)cc31)CCCC2=O	-5.03% (inactive)
C=CCn1c(SCCOc2ccc(OC)cc2)nnc1C(NC(=O)c1ccc(OC)cc1)C(C)C (stereo unspecified)	4.8% (inactive)
CSc1cccc(NC(=S)N(Cc2ccccc2)Cc2ccccn2)c1	2.49% (inactive)
O=C(C1=C[C@H](c2ccc(C(F)(F)F)cc2)C[C@H](OCc2ccc(CO)cc2)O1)N1CCN(Cc2ccccc2)CC1	40.5% (inactive)
NC(=S)N/N=C/c1coc2cc(Cl)ccc2c1=O	-10.9% (inactive)
Nc1scc[n+]1Cc1cccc2cccnc12	-1.61% (inactive)
Cc1cc(=O)oc2cc(OCCC[n+]3ccccc3)ccc12	1.14% (inactive)
FC(F)Oc1ccccc1NC(=S)Nc1cccc(Cl)c1Cl	0.408% (inactive)
Cc1ccn(C(CC(=O)c2ccc(Br)cc2)C(=O)O)n1 (stereo unspecified)	-6.81% (inactive)
Oc1ccc(/C=N/Nc2nc(-c3ccccc3F)nc3ccccc23)c(O)c1	-4.73% (inactive)
CN(C)C(CNC(=O)c1cccc(S(=O)(=O)Nc2ccc(Br)cc2)c1)c1ccco1 (stereo unspecified)	20.3% (inactive)
CN(C)c1nc(Nc2ccc(Cl)c(Cl)c2)nc(N(C)C)n1	9.61% (inactive)
COc1cccc(CNC(=O)CCC2CCCN(Cc3ccc(OC(F)F)cc3)C2)c1 (stereo unspecified)	49.4% (inactive)
Cc1ccc(C2CC(c3cccc(Br)c3)n3nc(N)nc3N2)cc1 (stereo unspecified)	14.7% (inactive)
Cc1ccc(C(=O)c2c(NC(=O)c3ccncc3)sc3c2CCCC3)cc1	57.9% (active)
O=C1C(=O)N(CC2COc3ccccc3O2)c2ccccc21 (stereo unspecified)	-17% (inactive)
CCCCn1c(N)c(N(CCOC)C(=O)c2cccc(S(=O)(=O)N3CCCCC3)c2)c(=O)[nH]c1=O	-8.61% (inactive)
C=CCc1cc(C)ccc1OCCCn1ccnc1	36.6% (inactive)
Cc1ccc(N(CCC(=O)O)S(=O)(=O)c2cccc(C(F)(F)F)c2)cc1	-18.4% (inactive)
COc1ccc(-c2cc(C(=O)N/N=C/c3cccnc3)c3ccccc3n2)c(OC)c1	-3.19% (inactive)
CCOc1ccc2nc(N(CCN(C)C)C(=O)c3ccc4ccccc4c3)sc2c1	26.5% (inactive)

SMILES	inhibition
Cc1ccc(-n2c(SCC(=O)N3c4ccccc4Sc4ccccc43)nnc2-c2ccncc2)cc1	63.1% (active)
CCCOc1ccc(NC(=O)C2OC3OC(C)(C)OC3C3OC(C)(C)OC23)cc1 (stereo unspecified)	4.62% (inactive)
Cc1ccccc1NCC(=O)N/N=C\c1ccc([N+](=O)[O-])s1	64.6% (active)
COc1cc(NC(=O)CSc2ccc(-c3cccnc3)nn2)cc(OC)c1	1.76% (inactive)
Cc1cc(C(=O)CCl)c(C)n1CC1COc2ccccc2O1 (stereo unspecified)	60.4% (active)
COc1ccccc1CCC(=O)NNC(=O)c1ccncc1	10.4% (inactive)
CSc1nccc(NC(=O)c2ccc(C(C)(C)C)cc2)n1	-6.33% (inactive)
O=C(NCCCN1CCOCC1)c1ccc([N+](=O)[O-])cc1[N+](=O)[O-]	64.7% (active)
O=C1[C@H]2[C@@H](c3ccc(F)cc3)N3C(=O)N(c4ccc(C(F)(F)F)cc4)C(=O)[C@@]3(Cc3ccccc3)[C@H]2C(=O)N1C1CCCCC1	36.5% (inactive)
COc1ccccc1CN(C)C(=O)c1cc2ccccc2o1	0.505% (inactive)
CCC(CC)c1nnc(NC(=O)C2=COCCO2)s1	-5.48% (inactive)
COc1ccc(C2=NN(C(=O)c3cccnc3)C(c3ccccc3)C2)cc1 (stereo unspecified)	3.02% (inactive)
c1ccc(NCc2cccc3ccccc23)nc1	1.93% (inactive)
Cc1c(C(=O)NC(=S)NCc2cccnc2)oc2ccccc12	63.2% (active)
C/C(=N\NC(=O)c1ccccc1F)c1ccccn1	23.5% (inactive)
COc1ccc(CNC(=O)CCCn2nc(C)c([N+](=O)[O-])c2C)cc1	-2.92% (inactive)
COc1cccc2sc(N(CCCN(C)C)C(=O)C(c3ccccc3)c3ccccc3)nc12	31.5% (inactive)
O=C(CCl)NNc1nc(-c2ccccc2)c2cc(Cl)ccc2n1	3.67% (inactive)
CCOc1ccccc1N1CCN(C(=O)COc2ccc3c(C)cc(=O)oc3c2)CC1	24% (inactive)
COc1ccc(CCNC(=O)CN2C(=O)COc3ccc(S(=O)(=O)N4CCCC4)cc32)cc1OC	-4.6% (inactive)
CCCS(=O)(=O)N1CCN=C1SCc1cccc(F)c1	6.03% (inactive)
COc1ccccc1N(CC(=O)Nc1ccccc1C(=O)N1CCCC1)S(C)(=O)=O	-3.65% (inactive)
